Data set [1] concerns the target T1, Cell division protein FtsZ (Bacillus subtilis) (UniProt A5Z1V5).
T1 sequence (whole entry): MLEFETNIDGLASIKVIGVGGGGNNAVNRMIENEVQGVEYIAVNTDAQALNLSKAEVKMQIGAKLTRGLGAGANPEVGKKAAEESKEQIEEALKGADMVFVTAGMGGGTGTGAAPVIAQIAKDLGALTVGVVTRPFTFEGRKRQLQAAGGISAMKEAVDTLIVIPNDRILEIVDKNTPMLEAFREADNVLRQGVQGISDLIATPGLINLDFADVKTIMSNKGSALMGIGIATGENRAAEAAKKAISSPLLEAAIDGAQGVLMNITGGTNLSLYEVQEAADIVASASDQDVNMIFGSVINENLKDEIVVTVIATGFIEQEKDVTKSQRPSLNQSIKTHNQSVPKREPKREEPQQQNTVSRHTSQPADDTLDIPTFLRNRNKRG
The data set can be described thus: Induction of Bacillus subtilis FtsZ polymerization at 0.1 mM measured after 5 to 10 mins by fluorescence anisotropy analysis. The following applies: time 5-10 min.

Data set [2] deals with T1, Cell division protein FtsZ (Bacillus subtilis). Description: Competitive binding affinity to Bacillus subtilis FtsZ at 10 uM in presence of PC190723 by fluorescence anisotropy analysis. A digest of the protocol:
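Probe (10 μM) in buffer mixed with unassembled BsFtsZ (10 μM), then GMPCPP (0.1 mM). Polymerization started with MgCl2 (10 mM), anisotropy read 5–10 min later. PC190723 (10 μM) then added to displace probe, with anisotropy read 5 min after. Measured at 25 °C in an L-format spectrofluorometer at each probe's excitation/emission maxima.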

For data set [3] the target is unchanged. The data set can be described thus: Binding affinity to Bacillus subtilis FtsZ assessed as decrease in fluorescence anisotropy values at 20 to 200 uM by fluorescence anisotropy analysis. To be noted: dose 20-200 µM. The method, boiled down:
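Screen: probe (S)-2 (3 μM) with glutaraldehyde-cross-linked BsFtsZ-GMPCPP polymers (8 μM binding sites), each compound at 20 and 200 μM; raw anisotropy compared with partially bound probe, free probe and DMSO vehicle controls (2%, 4%). Hits checked for total intensity changes and with replicates lacking FtsZ.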

The test system of data set [4] is Bacillus subtilis. The data set can be described thus: Inhibition of Bacillus subtilis cell division assessed as induction of filamentous phenotype at 25 to 100 uM incubated for 1.5 hrs by fluorescence microscopic analysis. It counts as functional, organism-based. To be noted: dose 25-100 µM. A digest of the protocol: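 B. subtilis grown in cation-adjusted Mueller–Hinton broth to A600 0.1–0.2, then treated 1.5 h with fluorescent benzamide probe. Cells imaged by fluorescence microscopy using the probe's own fluorescence; filamentous phenotype scored as division inhibition.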

In data set [5] the target is T1, Cell division protein FtsZ (Bacillus subtilis). The data set can be described thus: Binding affinity to Bacillus subtilis FtsZ polymer assessed as dissociation constant by fluorescence anisotropy analysis.
The target in data set [6] is T2, Cell division protein FtsZ (Bacillus subtilis, UniProt A5Z1V5).
T2 sequence (A5Z1V5 whole entry): T1 sequence (whole entry)
The data set can be described thus: Displacement of free fluorescent probe from inter domain cleft of stabilized Bacillus subtilis FtsZ assessed as dissociation constant in presence of GMPCPP by fluorescence anisotropy analysis. The method, boiled down:
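BsFtsZ polymers assembled in HEPES buffer pH 6.8 with 10 mM MgCl2 and GMPCPP, cross-linked with 0.15% glutaraldehyde, quenched with NaBH4. Competitor titrated into 7–8 μM polymers plus (S)-2 (3 μM) or 2–3 μM polymers plus (R)-5 (3 μM), 0.1 mM GMPCPP, 25 °C. Initial probe bound fraction 0.4–0.5; KD numerically fitted by competition model; mean ± SEM.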

The test system of data set [7] is Bacillus subtilis. Description: Antimicrobial activity against Bacillus subtilis 168 assessed as inhibition of cell division incubated for 1.5 hrs by phase contrast microscopic analysis. It counts as functional. A digest of the protocol: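 B. subtilis 168 grown in cation-adjusted Mueller–Hinton broth at 37 °C to A600 0.1–0.2, then incubated with compound or DMSO vehicle. Cells observed by microscopy and cell lengths measured; division inhibition expressed as minimal division inhibitory concentration.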

Another data set has as its system IMR-90. Description: Cytotoxicity against human IMR-90 cells assessed as reduction in cell viability at MIC measured after 48 hrs by MTT assay. Type of data set: cell-based. To be noted: imr-90, 48 h.
Data set [8] relates to Staphylococcus epidermidis. Description: Antimicrobial activity against Staphylococcus epidermidis assessed as inhibition of bacterial growth by CLSI based broth macrodilution method. It counts as functional. The method, boiled down:
(§1)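 Cells grown in cation-adjusted Mueller–Hinton broth at 37 °C to A600 0.1–0.2, then exposed to compound or DMSO vehicle. MIC by broth macrodilution as the lowest concentration inhibiting growth.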

Data set [9] concerns Staphylococcus haemolyticus. Description: Antimicrobial activity against Staphylococcus haemolyticus assessed as inhibition of bacterial growth by CLSI based broth macrodilution method. Type of data set: functional. A digest of the protocol:
as §1

Data set [10] concerns Bacillus subtilis. The data set can be described thus: Inhibition of Bacillus subtilis 168 cell division at 0.75 mM measured after 3 hrs by phase-contrast microscopic analysis. It counts as functional, organism-based. A digest of the protocol: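 B. subtilis 168 grown in CAMHB at 37 °C to A600 0.1–0.2, exposed 3 h to compound or DMSO; cell lengths measured from phase-contrast images (n ≥ 30 cells).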

Data set [11] concerns the target T1, Cell division protein FtsZ (Bacillus subtilis). Description: Inhibition of GFP-tagged FtsZ in Bacillus subtilis SU570 assessed as induction of irregular shaped z-ring formation at 0.2 uM incubated for 1.5 hrs. To be noted: dose 200.0 µM, in the assay text read “0.2 mM” for “0.2 uM”. The method, boiled down: (§2)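 B. subtilis SU570 expressing FtsZ-GFP grown in cation-adjusted Mueller–Hinton broth at 30 °C to A600 0.1–0.2, then grown 1.5 h with compound or DMSO vehicle. FtsZ-GFP localization (Z-rings, foci) assessed by fluorescence microscopy.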

The target is the same in data set [12]. The data set can be described thus: Inhibition of GFP-tagged FtsZ in Bacillus subtilis SU570 assessed as delocalization into punctate foci at 0.2 uM incubated for 1.5 hrs. The following applies: dose 200.0 µM, in the assay text read “0.2 mM” for “0.2 uM”. A digest of the protocol:
as §2

The structures appear in SMILES notation. In brackets after ≈: the same amount, converted by molar mass. Activity calls are given as the source filed them. The calls are words filed in the database; no cut-off is given here.

`Nc1nc2c(ncn2[C@@H]2O[C@H](CO[P@@](=O)(O)C[P@@](=O)(O)OP(=O)(O)O)[C@@H](O)[C@H]2O)c(=O)[nH]1`: the outcome in [1] was Active.

On to `CCCC(COc1ccc(F)c(C(N)=O)c1F)Nc1ccc([N+](=O)[O-])c2nonc12` (centres undefined), for which the result in data set [2] was Active.

Consider `O=C(O)CCN(Cc1ccccc1)Cc1cccc(Sc2ccccc2)c1`, for which, in [3], the result was inactive.

`CCCCCCCCC(CNc1ccc([N+](=O)[O-])c2nonc12)Oc1ccc(F)c(C(N)=O)c1F` (centres undefined): the result in data set [2] was inactive.

Consider `CCC[C@H](CNc1ccc([N+](=O)[O-])c2nonc12)Oc1ccc(F)c(C(N)=O)c1F`, for which the inhibition entry in the data set on Bacillus subtilis [4] is “inactive”.

Take `NC(=O)c1cccc(NCc2cccc(Cl)c2)c1`: the result in [3] was inactive.

On to `NC(=O)c1c(F)ccc(OCc2nc3cc(Cl)cnc3s2)c1F`, for which the Activity in data set [5] is below 0.1 µM. Besides, the dissociation constant (Kd) in [6] is below 100 nM.

As to `NC(c1cccc(OCc2cccc(Cl)c2)c1)C(F)(F)F` (centres undefined), the MIC in the data set with Bacillus subtilis [7] turned out to be 250 µM (≈ 78.9 µg/mL).

Take `NC(=O)c1c(F)ccc(OCc2cccc(C(F)(F)F)c2)c1F`: the Activity result with IMR-90 was “Non-Toxic”.

With `CCC[C@H](COc1ccc(F)c(C(N)=O)c1F)Nc1ccc([N+](=O)[O-])c2nonc12`, the inhibition result with Bacillus subtilis [4] was “Active”.

`CCC[C@@H](COc1ccc(F)c(C(N)=O)c1F)Nc1ccc([N+](=O)[O-])c2nonc12`: in the data set on Bacillus subtilis [4], the inhibition entry is “Active”.

In the case of `FC(F)(F)c1cccc(COc2cccc(-c3ncc[nH]3)c2)c1`, in the data set with Bacillus subtilis [7], the minimum inhibitory concentration (MIC) turned out to be 50 µM (≈ 15.9 µg/mL).

For the compound `O=C(O)C(=O)c1cn(Cc2ccccc2)c2ccc(-c3ccc(OC(F)(F)F)cc3)cc12`, in data set [3], the outcome was inactive.

For the compound `NC(=O)c1c(F)ccc(OCc2cccc(Cl)c2)c1F`, in the data set on IMR-90, the Activity entry is recorded as “Non-Toxic”.

Take `CCCCCC(CNc1ccc([N+](=O)[O-])c2nonc12)Oc1ccc(F)c(C(N)=O)c1F` (centres undefined): the outcome in [2] was inactive.

As to `CCCC(COc1ccc(F)c(C(N)=O)c1F)Nc1cccc(C(F)(F)F)c1` (racemic), the MIC in [8] and in data set [9] was 50 µM (≈ 20.1 µg/mL) throughout.

Take `CN(Cc1cccc(Cl)c1)c1ccc(C(N)=O)cc1`: the result in data set [3] was inactive.

Regarding `CCC[C@@H](CNc1ccc([N+](=O)[O-])c2nonc12)Oc1ccc(F)c(C(N)=O)c1F`, in the data set on Bacillus subtilis [4], the inhibition entry was “Active”.

`CN(Cc1cccc(Cl)c1)c1cccc(C(N)=O)c1`: the inhibition result (with Bacillus subtilis [10]; in data set [11]; in data set [12]) was “Active” in each case. Further, in data set [3], the outcome was inactive.

On to `CC1=CC(=O)c2c(O)cccc2C1=O`, for which the outcome in data set [3] was inactive.

On to `NC(=O)c1c(F)ccc(OCCNc2cccc(C(F)(F)F)c2)c1F`, for which, in the data set on IMR-90, the Activity entry is given as “Non-Toxic”.

Consider `Clc1cccc(COc2cccc(-c3ncc[nH]3)c2)c1`, for which, in the data set on Bacillus subtilis [7], the MIC came to 50 µM (≈ 14.2 µg/mL).

Consider `O=C(Oc1cc(OC(=O)c2cc(O)cc(O)c2)c2ccccc2c1)c1ccc(O)c(O)c1`, for which, in data set [3], the outcome was Active.

Regarding `Oc1ccc(/C=C/c2cc(O)cc(O)c2)cc1`, in [3], the outcome was inactive.

Consider `CCC[C@H](COc1ccc(F)c(C(N)=O)c1F)Nc1cccc(C(F)(F)F)c1`, for which the Activity entry in the data set with IMR-90 is “Non-Toxic”.

Turning to `NC(=O)c1c(F)ccc(OCCNc2ccc([N+](=O)[O-])c3nonc23)c1F`, the result in data set [2] was Active.

For the compound `CCN(CC)CCNc1nc(/C=C/c2ccc(Cl)cc2)nc2cc3ccccc3cc12`, in data set [3], the outcome was inactive.

Turning to `NC(=O)c1ccc(NCc2cccc(Cl)c2)cc1`, the result in data set [3] was inactive.

Take `CCCC(CNc1ccc([N+](=O)[O-])c2nonc12)Oc1ccc(F)c(C(N)=O)c1F` (centres undefined): in data set [2], the result was Active.

The values above are taken from ChEMBL document CHEMBL5033991, “Targeting the FtsZ Allosteric Binding Site with a Novel Fluorescence Polarization Screen, Cytological and Structural Approaches for Antibacterial Discovery” (J Med Chem, 2021).
